The source made the active and inactive calls. The calls are words filed in the database; no cut-off is given here.

The text below walks through data of ChEMBL document CHEMBL4765236, “Insights into the Antimicrobial Activity and Cytotoxicity of Engineered α-Helical Peptide Amphiphiles” (J Med Chem, 2016).

In experiment [1] the test system is Cell membrane. Nature of the experiment: Induction of outer membrane permeabilization in Escherichia coli O157:H7 CICC 21530 assessed as increase in fluorescence intensity at 7.5 uM by NPN-dye based fluorescence assay. Format: subcellular.
Experiment [2] concerns Cell membrane. Description: Induction of cell membrane disruption in Escherichia coli O157:H7 CICC 21530 assessed as propidium iodide-positive cells at 2 times MIC measured after 30 mins by flow cytometry analysis (reference value: 5.7 %). Format: subcellular. On the technique in general: In flow cytometry, cells or beads pass a laser one at a time.
In experiment [3] the test system is Cell membrane. Description: Induction of cell membrane disruption in Escherichia coli O157:H7 CICC 21530 assessed as propidium iodide-positive cells measured after 30 mins by flow cytometry analysis. The experiment is classed as subcellular.
The subject of experiment [4] is Staphylococcus aureus. Nature of the experiment: Induction of morphological changes in Staphylococcus aureus ATCC 29213 assessed as membrane destruction at 1 times MIC after 60 mins by SEM analysis. Format: functional, organism-based. In short, it runs like this: (§1)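 S. aureus grown to exponential phase in MHB at 37 °C with shaking at 220 rpm. Cells washed twice in PBS, resuspended to OD600 0.2, then exposed to peptide at 1× MIC for 60 min at 37 °C; untreated cells served as control. Cells were pelleted, PBS-washed, fixed overnight in 2.5% glutaraldehyde at 4 °C, dehydrated through graded ethanol then tert-butanol, and imaged by SEM.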

The test system of experiment [5] is HepG2. Nature of the experiment: Induction of cell cycle arrest in human HepG2 cells assessed as accumulation at Go/G1 phase at 64 uM incubated for 24 hrs by annexin-V/FITC staining-based FACS flow cytometry analysis (reference value: 54.61 %). The experiment is classed as functional.
Experiment [6] relates to Escherichia coli. Nature of the experiment: Induction of morphological changes in Escherichia coli O157:H7 CICC 21530 assessed as membrane creeping at 1 times MIC after 60 mins by SEM analysis. The experiment is classed as functional, organism-based.
Experiment [7] concerns Escherichia coli. Description: Induction of morphological changes in Escherichia coli O157:H7 CICC 21530 assessed as membrane blebbing at 1 times MIC after 60 mins by SEM analysis. The experiment is classed as functional, organism-based.
In experiment [8] the test system is Staphylococcus aureus. Nature of the experiment: Induction of morphological changes in Staphylococcus aureus ATCC 29213 assessed as membrane alteration at 1 times MIC after 60 mins by TEM analysis. The experiment is classed as functional, organism-based.
Experiment [9] relates to Staphylococcus aureus. Description: Induction of morphological changes in Staphylococcus aureus ATCC 29213 assessed as intracellular changes at 1 times MIC after 60 mins by TEM analysis. Format: functional, organism-based.
Experiment [10] deals with Staphylococcus aureus. Nature of the experiment: Induction of morphological changes in Staphylococcus aureus ATCC 29213 assessed as membrane stunting at 1 times MIC after 60 mins by SEM analysis. The experiment is classed as functional, organism-based. A digest of the protocol: as §1
Experiment [11] deals with HepG2. Nature of the experiment: Induction of cell cycle arrest in human HepG2 cells assessed as accumulation at G2/M phase at 64 uM incubated for 24 hrs by annexin-V/FITC staining-based FACS flow cytometry analysis (reference value: 28.75 %). The experiment is classed as functional.
In experiment [12] the test system is HepG2. Description: Induction of cell cycle arrest in human HepG2 cells assessed as accumulation at S phase at 64 uM incubated for 24 hrs by annexin-V/FITC staining-based FACS flow cytometry analysis (reference value: 20.51 %). The experiment is classed as functional.
For experiment [13], the system named is Escherichia coli. Description: Induction of morphological changes in Escherichia coli O157:H7 CICC 21530 assessed as membrane destruction at 1 times MIC after 60 mins by SEM analysis. The experiment is classed as functional, organism-based.
Experiment [14] has as its system HepG2. Description: Induction of cell cycle arrest in human HepG2 cells assessed as accumulation at S phase at 32 uM incubated for 24 hrs by annexin-V/FITC staining-based FACS flow cytometry analysis (reference value: 20.51 %). Format: functional.
Experiment [15] deals with Escherichia coli. Description: Induction of morphological changes in Escherichia coli O157:H7 CICC 21530 assessed as membrane stunting at 1 times MIC after 60 mins by SEM analysis. Format: functional, organism-based.
The test system of experiment [16] is HepG2. Nature of the experiment: Induction of cell cycle arrest in human HepG2 cells assessed as accumulation at sub-G1 phase at 32 uM incubated for 24 hrs by annexin-V/FITC staining-based FACS flow cytometry analysis (reference value: 0.07%). The experiment is classed as functional.
Experiment [17] has as its system Staphylococcus aureus. Description: Induction of morphological changes in Staphylococcus aureus ATCC 29213 assessed as membrane creeping at 1 times MIC after 60 mins by SEM analysis. The experiment is classed as functional, organism-based. A digest of the protocol: as §1
Experiment [18] relates to Cell membrane. Description: Induction of cell membrane disruption in Escherichia coli O157:H7 CICC 21530 assessed as propidium iodide-positive cells at 1 times MIC measured after 30 mins by flow cytometry analysis (reference value: 5.7 %). The experiment is classed as subcellular.
Experiment [19] concerns HepG2. Description: Induction of cell cycle arrest in human HepG2 cells assessed as accumulation at G2/M phase at 32 uM incubated for 24 hrs by annexin-V/FITC staining-based FACS flow cytometry analysis (reference value: 28.75 %). The experiment is classed as functional.
Experiment [20] concerns Staphylococcus aureus. Description: Induction of morphological changes in Staphylococcus aureus ATCC 29213 assessed as membrane blebbing at 1 times MIC after 60 mins by SEM analysis. Format: functional, organism-based. A digest of the protocol: as §1
Experiment [21] deals with Cell membrane. Nature of the experiment: Induction of cell membrane disruption in Escherichia coli O157:H7 CICC 21530 assessed as propidium iodide-positive cells at 0.5 times MIC measured after 30 mins by flow cytometry analysis (reference value: 5.7 %). Format: subcellular.
The subject of experiment [22] is Lipopolysaccharide (LPS). Description: Displacement of BODIPYTM-TR-cadaverine from Escherichia coli O111:B4 LPS by fluorescence spectroscopic analysis. As to conditions: dose 0.25-4 µM. A digest of the protocol:
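LPS-binding dye displacement: LPS (25 µg/mL) and BODIPY-TR-cadaverine (2.5 µg/mL) in tris buffer pH 7.4. An equal volume of peptide solution was added and the rise in fluorescence was recorded at excitation 580 nm and emission 620 nm. Melittin served as positive control. Each test was run independently in triplicate.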

For experiment [23], the system named is Escherichia coli. Nature of the experiment: Induction of morphological changes in Escherichia coli O157:H7 CICC 21530 assessed as outflow of cytoplasm at 1 times MIC after 60 mins by TEM analysis. Format: functional, organism-based.
In experiment [24] the test system is RAW264.7. Description: Antiinflammatory activity against mouse RAW264.7 cells assessed as inhibition of LPS-induced nitric oxide production at 32 uM measured after 24 hrs by Griess reagent based ELISA. Format: functional, cell-based. In short, it runs like this: (§2)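 RAW264.7 cells plated at 1-2 × 10^5 cells/mL and stimulated with 500 ng/mL LPS with or without peptide (0.5-64 µM) for 24 h at 37 °C. Controls were untreated cells and LPS alone. TNF-α in the supernatant measured by ELISA. NO measured by Griess reagent (1% sulfanilamide, 0.1% naphthylethylenediamine, 5% phosphoric acid).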
Background: Nitrite, measured by Griess reagent, commonly stands in for NO production.

Experiment [25] relates to HepG2. Description: Induction of ROS generation in human HepG2 cells assessed as increase in fluorescence intensity up to 32 uM by DCFH-DA staining-based fluorescence analysis. The following applies: dose microM <=32, time 8.0 hrs, TDE = time-dependent effect. Format: functional, cell-based.
Experiment [26] deals with RAW264.7. Description: Antiinflammatory activity against mouse RAW264.7 cells assessed as inhibition of LPS-induced TNF-alpha production at 4 uM measured after 24 hrs by […] ELISA. Format: functional, cell-based. A digest of the protocol:
as §2

The subject of experiment [27] is Cell membrane. Nature of the experiment: Induction of cell membrane disruption in Staphylococcus aureus ATCC 29213 assessed as spread of fluorescent signal across membrane surface at 1 times MIC in presence of FITC-labelled compound after 30 mins by confocal laser-scanning microscope analysis. The experiment is classed as subcellular.
The subject of experiment [28] is HepG2. Description: Induction of apoptosis in human HepG2 cells assessed as nucleus budding at 32 uM incubated for 2 to 4 hrs by DAPI staining based confocal microscopy. The experiment is classed as functional, cell-based. As to conditions: time 2-4 hrs. A digest of the protocol:
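HepG2 cells treated with 32 µM peptide for 2, 4 or 8 h and stained with DAPI. Nuclear morphology imaged by confocal microscopy, with untreated cells as control.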

For H-WGEAFSAGVHRLANGGNG-NH2, the outcome in [1] was inactive. The Activity in [2] is 27.7%; in [3], “Dose-dependent effect”; in experiment [5] it was 34.77%; in experiment [11], 30.85%; in experiment [12] it was 31.61%; in experiment [14], 25.26%. The Activity in experiment [16] is 1.06%; in experiment [18] it was 22.9%; in experiment [19], 29.33%; in [21] it was 14.3%. Moreover, the result in [4], in experiment [6], in experiment [7], in experiment [8], in experiment [9] and in [10] was Active. The result in experiment [13], in [15], in [17] and in experiment [20] was Active.

Turning to H-WLRAFRRLVRRLARGLRR-NH2, the Activity in [2] was 98%; in [3], “Dose-dependent effect”; in experiment [5] it was 5.83%; in [25], “Tde”; in experiment [11], 5.67%; in [12] it was 11.48%. Moreover, the Activity amounted to 33.17% in experiment [14]; 24.8% in experiment [16]; 91.1% in [18]; 21.23% in [19]; 78.9% in experiment [21]. The outcome in experiment [4], in [22], in [23], in experiment [24], in experiment [6] and in experiment [7] was Active. The outcome in experiment [26], in experiment [27], in experiment [10], in experiment [13], in experiment [15] and in experiment [17] was Active. In addition, the outcome in [28] and in experiment [20] was Active.
